Reference: ChEMBL document CHEMBL5376016, “Synthesis of novel rapanone derivatives via organocatalytic reductive C-alkylation: biological evaluation of antioxidant properties, in vivo zebrafish embryo toxicity, and docking studies” (RSC Med Chem, 2024)

Experiments:
[1] = Antioxidant activity assessed as DPPH radical scavenging activity after 30 mins by spectrophotometric analysis relative to control; type: functional; parameters: concentration or dose not given beside the values
How it was run: (§1)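 Ascorbic acid was the reference standard. For DPPH, 0.2 mM DPPH in methanol was kept in the dark, mixed with compound at 5–160 µM (DMSO stock), and incubated 30 min in the dark at room temperature, then A517 was read. %RSA = (Ac−As)/Ac×100. Triplicate runs; IC50 taken from the plot of % scavenging versus concentration.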

[2] = Acute toxicity in zebrafish embryo assessed as survival rate at 96 hrs post fertilization relative to control; parameters: species or system Danio rerio; concentration or dose not given beside the values; conditions: in vivo, read-out: Survival
How it was run: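 Lethality endpoints were coagulation and absence of heartbeat, checked by inverted microscope. Survival was compared with untreated embryos across three independent experiments; mean ± SD, ANOVA.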

[3] = Acute toxicity in zebrafish embryo assessed as hatching rate at 20 to 160 uM measured after 48 hrs post fertilization relative to control; parameters: species or system Danio rerio; conditions: in vivo, dose 20-160 µM
How it was run: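 Controls were water and water with 0.5% DMSO. Incubation at 26.8 ± 1 °C, 20 embryos per well. Hatching scored over 0–96 hpf under an inverted microscope. Triplicate, three independent experiments; mean ± SD; ANOVA.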

[4] = Acute toxicity in zebrafish embryo assessed as morphological changes at upto 160 uM measured after 48 hrs post fertilization relative to control; parameters: species or system Danio rerio; conditions: in vivo
How it was run: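 Wild-type Danio rerio embryos were exposed in milli-Q water with compound dissolved in DMSO (≤0.25 v/v final). Controls were milli-Q water and water with DMSO. Embryos were held at 26.8 ± 1 °C and scored by inverted microscope at 24–96 hpf, after exposure at 160 µM, for bent spine, yolk sac edema, pericardial edema, short tail and bent tail.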

[5] = Antioxidant activity assessed as DPPH radical scavenging activity after 30 mins by spectrophotometric analysis; type: functional; how it was run: as §1
[6] = Antioxidant activity assessed as ABTS radical scavenging activity after 6 mins by spectrophotometric analysis relative to control; type: functional; parameters: concentration or dose not given beside the values
[7] = Antioxidant activity assessed as ABTS radical scavenging activity after 6 mins by spectrophotometric analysis; type: functional

Structure (SMILES) | Activity [1] [%] | survival at 96 h [2] [%] | Activity [3] [%] | Activity [4] | IC50 [5] [µM] | Activity [6] [%] | IC50 [7] [µM]
CCCCCCCCCCCC1=C(O)C(=O)C(Cc2ccccc2[N+](=O)[O-])=C(O)C1=O | 50.3 | > 90 | 51.33 | Non-Toxic | 4.76 | 52.1 | 5.34
CCCCCCCCCCCC1=C(O)C(=O)C(Cc2ccc(C#N)cc2)=C(O)C1=O | 50.3 | > 90 | 51.33 | Non-Toxic | 4.58 | 52.1 | 5.15
CCCCCCCCCCCC1=C(O)C(=O)C(Cc2ccc(F)cc2)=C(O)C1=O | 50.3 | > 90 | 51.33 | Non-Toxic | 4.65 | 52.1 | 5.22
CCCCCCCCCCCC1=C(O)C(=O)C(Cc2ccccc2C#N)=C(O)C1=O | 50.3 | > 90 | 51.33 | Non-Toxic | 4.43 | 52.1 | 5.01
CCCCCCCCCCCC1=C(O)C(=O)C(Cc2cccc([N+](=O)[O-])c2)=C(O)C1=O | 50.3 | > 90 | 51.33 | Non-Toxic | 4.8 | 52.1 | 5.36
CCCCCCCCCCCC1=C(O)C(=O)C(Cc2c(Cl)cccc2Cl)=C(O)C1=O | 50.3 | > 90 | 51.33 | Non-Toxic | 4.87 | 52.1 | 5.21
C#Cc1ccccc1CC1=C(O)C(=O)C(CCCCCCCCCCC)=C(O)C1=O | 50.3 | > 90 | 51.33 | Non-Toxic | 4.94 | 52.1 | 4.96
CCCCCCCCCCCC1=C(O)C(=O)C(Cc2ccc([N+](=O)[O-])cc2)=C(O)C1=O | 50.3 | > 90 | 51.33 | Non-Toxic | 4.9 | 52.1 | 5.25
CCCCCCCCCCCC1=C(O)C(=O)C(Cc2cc(Cl)ccc2Cl)=C(O)C1=O | 50.3 | > 90 | 51.33 | Non-Toxic | 4.69 | 52.1 | 5.32
CCCCCCCCCCCC1=C(O)C(=O)C(Cc2ccccc2Br)=C(O)C1=O | 50.3 | > 90 | 51.33 | Non-Toxic | 4.57 | 52.1 | 5.54
CCCCCCCCCCCC1=C(O)C(=O)C(Cc2ccc(Br)cc2)=C(O)C1=O | 50.3 | > 90 | 51.33 | Non-Toxic | 4.59 | 52.1 | 5.14
CCCCCCCCCCCC1=C(O)C(=O)C(Cc2ccc(Cl)cc2Cl)=C(O)C1=O | 50.3 | > 90 | 51.33 | Non-Toxic | 4.74 | 52.1 | 4.43
O=C1O[C@H]([C@@H](O)CO)C(O)=C1O [ASCORBIC ACID] | 90.2 |  |  |  | 1.87 | 91.1 | 1.42
CCCCCCCCCCCC1=C(O)C(=O)C(Cc2ccc(Cl)c(Cl)c2)=C(O)C1=O | 50.3 | > 90 | 51.33 | Non-Toxic | 4.87 | 52.1 | 5.09
CCCCCCCCCCCC1=C(O)C(=O)C(Cc2ccc(Cl)cc2)=C(O)C1=O | 50.3 | > 90 | 51.33 | Non-Toxic | 4.93 | 52.1 | 4.99
